# Laboratory results: ChEMBL document CHEMBL4393708, “Pyridinylimidazoles as dual glycogen synthase kinase 3β/p38α mitogen-activated protein kinase inhibitors” (Eur J Med Chem, 2019)
# Key:
# [1] = target: Fibroblast growth factor receptor 3 (Homo sapiens) (UniProt P22607); test: Inhibition of human recombinant FGFR3 at 1 uM using Ulight-CAGAGAIETDKEYYTVKD as substrate measured after 90 mins in presence of ATP by LANCE assay relative to control
# Summary of the method: (§1)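 Kinase panel run by an outside provider (Eurofins Cerep) in a LANCE assay, single test concentration of 1 µM, results as percent inhibition.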
# [2] = target: Ephrin type-A receptor 3 (Homo sapiens) (UniProt P29320); test: Inhibition of human recombinant EPHA3 at 1 uM using Ulight-TK peptide as substrate measured after 60 mins in presence of ATP by LANCE assay relative to control; summary of the method: as §1
# Ephrin type-A receptor 3 (Homo sapiens), sequence (P29320 whole entry): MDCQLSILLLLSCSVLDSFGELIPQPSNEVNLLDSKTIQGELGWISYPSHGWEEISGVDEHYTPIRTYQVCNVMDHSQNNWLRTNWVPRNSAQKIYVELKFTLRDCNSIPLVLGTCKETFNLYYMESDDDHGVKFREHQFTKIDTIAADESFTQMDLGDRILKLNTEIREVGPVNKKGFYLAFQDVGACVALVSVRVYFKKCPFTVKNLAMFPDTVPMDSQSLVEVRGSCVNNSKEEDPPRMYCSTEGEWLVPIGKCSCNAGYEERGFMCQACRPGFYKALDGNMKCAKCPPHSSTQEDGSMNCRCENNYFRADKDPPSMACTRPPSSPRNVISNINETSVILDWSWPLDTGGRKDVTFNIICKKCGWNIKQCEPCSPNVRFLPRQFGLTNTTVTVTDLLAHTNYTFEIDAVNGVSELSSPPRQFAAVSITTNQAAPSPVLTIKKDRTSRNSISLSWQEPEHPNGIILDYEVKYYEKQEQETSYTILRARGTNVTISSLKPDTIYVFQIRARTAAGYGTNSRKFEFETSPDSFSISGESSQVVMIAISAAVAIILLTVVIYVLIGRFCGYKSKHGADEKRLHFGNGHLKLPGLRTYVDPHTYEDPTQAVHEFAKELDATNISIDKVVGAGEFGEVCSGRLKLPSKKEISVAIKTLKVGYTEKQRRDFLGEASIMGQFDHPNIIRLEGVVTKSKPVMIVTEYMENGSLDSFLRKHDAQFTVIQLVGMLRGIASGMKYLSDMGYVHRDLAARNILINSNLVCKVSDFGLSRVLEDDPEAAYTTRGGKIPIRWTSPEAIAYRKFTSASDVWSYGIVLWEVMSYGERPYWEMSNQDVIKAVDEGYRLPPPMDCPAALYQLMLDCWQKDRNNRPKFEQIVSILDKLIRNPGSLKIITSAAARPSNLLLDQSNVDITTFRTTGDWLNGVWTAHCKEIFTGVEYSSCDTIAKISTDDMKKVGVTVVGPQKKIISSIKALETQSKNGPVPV
# [3] = target: Serine/threonine-protein kinase Chk2 (Homo sapiens) (UniProt O96017); test: Inhibition of human recombinant CHK2 at 1 uM using CREBtide as substrate incubated for 15 mins in presence of ATP by LANCE assay relative to control; summary of the method: as §1
# Serine/threonine-protein kinase Chk2 (Homo sapiens), sequence (O96017 whole entry): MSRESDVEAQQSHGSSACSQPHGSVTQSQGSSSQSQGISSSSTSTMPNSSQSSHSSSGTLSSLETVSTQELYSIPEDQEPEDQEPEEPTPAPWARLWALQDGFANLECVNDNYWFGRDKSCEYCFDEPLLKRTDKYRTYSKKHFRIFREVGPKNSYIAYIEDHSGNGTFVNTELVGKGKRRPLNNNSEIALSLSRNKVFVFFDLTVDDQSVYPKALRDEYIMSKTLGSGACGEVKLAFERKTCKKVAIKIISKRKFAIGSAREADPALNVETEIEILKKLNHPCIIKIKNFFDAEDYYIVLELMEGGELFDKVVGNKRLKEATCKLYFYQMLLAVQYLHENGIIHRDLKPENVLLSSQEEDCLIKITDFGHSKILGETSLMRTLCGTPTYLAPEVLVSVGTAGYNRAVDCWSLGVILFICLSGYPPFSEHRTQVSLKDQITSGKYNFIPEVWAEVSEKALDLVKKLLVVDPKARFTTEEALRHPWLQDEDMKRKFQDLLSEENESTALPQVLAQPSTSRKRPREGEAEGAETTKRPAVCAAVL
# [4] = target: Mitogen-activated protein kinase 14 (Homo sapiens, UniProt Q16539); test: Inhibition of p38alpha MAPK (unknown origin) using ATF-2 as substrate after 1 hr by ELISA
# Mitogen-activated protein kinase 14, sequence (Q16539 whole entry): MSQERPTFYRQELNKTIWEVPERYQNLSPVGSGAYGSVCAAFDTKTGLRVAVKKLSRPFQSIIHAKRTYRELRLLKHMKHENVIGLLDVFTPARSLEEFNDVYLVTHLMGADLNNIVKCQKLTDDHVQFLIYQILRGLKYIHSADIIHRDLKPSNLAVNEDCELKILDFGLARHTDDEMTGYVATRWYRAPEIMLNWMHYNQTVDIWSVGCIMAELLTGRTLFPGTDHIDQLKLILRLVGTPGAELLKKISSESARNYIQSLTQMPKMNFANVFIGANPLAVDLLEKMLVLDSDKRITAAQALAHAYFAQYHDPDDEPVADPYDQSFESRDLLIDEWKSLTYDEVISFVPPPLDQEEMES
# Fibroblast growth factor receptor 3 (Homo sapiens), sequence (P22607 23-806 limits assumed): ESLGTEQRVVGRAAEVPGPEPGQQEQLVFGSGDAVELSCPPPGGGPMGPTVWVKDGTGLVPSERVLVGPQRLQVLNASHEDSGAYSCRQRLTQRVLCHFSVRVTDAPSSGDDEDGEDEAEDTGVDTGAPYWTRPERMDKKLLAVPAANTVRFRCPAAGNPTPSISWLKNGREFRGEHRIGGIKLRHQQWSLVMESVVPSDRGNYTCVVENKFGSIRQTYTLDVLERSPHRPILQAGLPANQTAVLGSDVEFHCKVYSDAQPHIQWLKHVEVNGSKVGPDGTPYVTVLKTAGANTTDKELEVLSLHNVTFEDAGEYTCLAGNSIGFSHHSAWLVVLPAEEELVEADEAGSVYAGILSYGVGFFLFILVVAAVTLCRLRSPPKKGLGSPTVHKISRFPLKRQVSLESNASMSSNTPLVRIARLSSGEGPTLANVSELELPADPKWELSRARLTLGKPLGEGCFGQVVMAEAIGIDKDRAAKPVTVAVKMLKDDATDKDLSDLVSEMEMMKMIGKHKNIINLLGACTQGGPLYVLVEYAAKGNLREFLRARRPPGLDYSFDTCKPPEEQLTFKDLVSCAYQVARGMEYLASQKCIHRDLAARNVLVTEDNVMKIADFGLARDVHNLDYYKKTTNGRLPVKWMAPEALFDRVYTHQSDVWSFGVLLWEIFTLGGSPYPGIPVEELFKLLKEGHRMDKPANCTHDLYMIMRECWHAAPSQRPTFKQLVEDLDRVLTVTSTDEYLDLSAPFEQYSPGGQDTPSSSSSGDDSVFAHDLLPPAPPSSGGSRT
compound,measurement,setting,value
CCc1nc(-c2ccc(F)cc2)c(-c2ccnc(NC(=O)C3CC3)c2)[nH]1,inhibition,[1],64.5%
same,inhibition,[2],76.6%
same,inhibition,[3],-9.7%
same,IC50,[4],16 nM
